Consider two compounds from ChEMBL document CHEMBL1129573, “Structure-activity relationships in a series of substituted indolocarbazoles: topoisomerase I and protein kinase C inhibition and antitumoral and antimicrobial properties” (J Med Chem, 1996).

Assay [1] relates to Mus musculus. The experiment in a line: In vivo efficacy study on mice with P388 Leukemia Cells determined after administration of 2 mg/kg/day dosage. The format is functional. The gist of the method: (§1)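 Male B6D2F1 mice injected intraperitoneally with 1×10^6 P388 leukemia cells on day 0 (line kept by weekly intraperitoneal passage in male DBA/2 mice). Drug given intraperitoneally on days 1, 5 and 9. Controls received DMSO–olive oil solvent. Six mice per treated group, 12 controls. Median survival time compared with controls, reported as oncostatic index T/C × 100.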

Another assay concerns Bacillus cereus. Kind of assay: Antimicrobial activity on Bacillus cereus. The format is functional.
In assay [2] the test system is Mus musculus. Kind of assay: In vivo efficacy study on mice with B16 Melanoma cells determined after administration of 64 mg/kg/day dosage. The format is functional, Melanoma cell. The gist of the method: (§2)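 Male B6D2F1 mice given 0.5 × 10⁶ B16 melanoma cells subcutaneously on the dorsum on day 0 (cells maintained in MEM culture). Drug given intraperitoneally on days 1, 5 and 9. Controls received DMSO–olive oil solvent. Six mice per treated group, 12 controls. Median survival time compared with controls, reported as oncostatic index T/C × 100.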

The subject of assay [3] is Mus musculus. Kind of assay: In vivo efficacy study on mice with B16 Melanoma cells determined after administration of 16 mg/kg/day dosage. The format is functional, Melanoma cell. The gist of the method: as §2
A further assay has as its system P388. The experiment in a line: Antiproliferative activity against P388 Murine Leukemia cells. As to conditions: Mus musculus. In kind it is functional, cell-based.
The nature of assay [4]: Inhibition of Protein Kinase A (PKA). The gist of the method:
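PKA (1 μg/mL) phosphorylating histone IIa (1 mg/mL) with 10 μM ATP plus [γ32P]ATP, 5 mM MgCl2, 50 mM Tris pH 7.0, at 30 °C for 12 min. Stopped with 12% TCA with BSA carrier, reprecipitated. 32P incorporated into histone counted by scintillation; triplicate.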

The test system of assay [5] is B16. The experiment in a line: Antiproliferative activity against B16 mouse melanoma cells. The format is functional, cell-based. The gist of the method:
(§3)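 B16 mouse melanoma cells (EMEM, 10% FCS, 37 °C, 5% CO2) plated at 200 cells/dish, adhered 20 h, then exposed 24 h to increasing drug concentrations. Drug medium removed, PBS wash, 12 days regrowth in fresh medium.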

Assay [6] deals with Mus musculus. Kind of assay: In vivo efficacy study on mice with P388 Leukemia Cells determined after administration of 16 mg/kg/day dosage. In kind it is functional. The gist of the method: as §1
For assay [7], the system named is Mus musculus. Kind of assay: In vivo efficacy study on mice with B16 Melanoma cells determined after administration of 2 mg/kg/day dosage. The format is functional, Melanoma cell. Summed up: as §2
Assay [8] deals with Mus musculus. The experiment in a line: Antitumor activity against mice with B16 melanoma was assessed from the ratio of median survival time of treated animals (T) to controls animals, at 16 mg/Kg. The format is functional. Summed up:
as §2

For assay [9], the system named is Mus musculus. Kind of assay: Antitumor activity against mice with P388 leukemia cell was assessed from the ratio of median survival time of treated animals (T) to controls animals, at 16 mg/Kg. In kind it is functional. The gist of the method:
as §1

Assay [10] has as its system Mus musculus. Kind of assay: Antitumor activity against mice with P388 leukemia cell was assessed from the ratio of median survival time of treated animals (T) to controls animals, at 64 mg/Kg. The format is functional. Summed up: as §1
Assay [11] relates to Mus musculus. Kind of assay: In vivo efficacy study on mice with P388 Leukemia Cells determined after administration of 64 mg/kg/day dosage. In kind it is functional. Summed up:
as §1

Assay [12] relates to Mus musculus. Kind of assay: Antitumor activity against mice with B16 melanoma was assessed from the ratio of median survival time of treated animals (T) to controls animals, at 2 mg/Kg. The format is functional. The gist of the method:
as §2

Assay [13] deals with Mus musculus. Kind of assay: Antitumor activity against mice with B16 melanoma was assessed from the ratio of median survival time of treated animals (T) to controls animals, at 64 mg/Kg. In kind it is functional. The gist of the method:
as §2

In assay [14] the test system is Mus musculus. The experiment in a line: Antitumor activity against mice with P388 leukemia cell was assessed from the ratio of median survival time of treated animals (T) to controls animals, at 2 mg/Kg. In kind it is functional. The gist of the method: as §1
For assay [15], the target named is Protein kinase C alpha type (Homo sapiens, UniProt P17252). The experiment in a line: Inhibition of Protein Kinase C(PKC). The gist of the method:
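Procedure a: PKC (0.5 μg/mL) with histone IIIs (2.4 mg/mL), 10 μM ATP plus [γ32P]ATP, 10 mM MgCl2, 0.1 mM CaCl2, phosphatidylserine and diacylglycerol (10 mg/mL each), 50 mM Tris pH 7.5, at 30 °C for 12 min. TCA precipitation, histone-bound 32P counted by scintillation; triplicate.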

The test system of assay [16] is B16. The experiment in a line: Compound was evaluated for antiproliferative activity against B16 mouse melanoma cells *= Partially precipitated in DMSO. In kind it is functional, cell-based. Summed up:
as §3

Converted amounts (≈) assume the structure as drawn.

For orientation: MIC means the lowest concentration found to suppress growth. Low readings indicate a more susceptible organism, high ones a less susceptible organism. In general, IC50 refers to the concentration that gives 50% inhibition. A low value points to greater potency.

Regarding `O=C1NCc2c1c1c3ccccc3[nH]c1c1[nH]c3ccccc3c21` [STAUROSPORINONE], the “Mean survival in days” value is 11 in the assay on Mus musculus [1]; 26 in the assay on Mus musculus [2]; 30 with Mus musculus [3]; 11 with Mus musculus [6]; 23 in the assay on Mus musculus [7]; 11.5 in the assay with Mus musculus [11]. In the assay with Bacillus cereus, the minimum inhibitory concentration (MIC) is greater than 50 µg/mL. Besides, the IC50 stood at 4 µM in the assay with P388, 25.7 µM in assay [4] and 4.8 µM in the assay with B16 [5]. For the same compound, the “T/C x100” value with Mus musculus [8] was determined as 122; in the assay on Mus musculus [9], 100; with Mus musculus [10], 104; in the assay on Mus musculus [12], 94; in the assay on Mus musculus [13] it was 106; in the assay with Mus musculus [14], 100.
`NNC(=O)NN1C(=O)c2c(c3c4ccccc4[nH]c3c3[nH]c4ccccc4c23)C1=O`: the IC50 was 78 µM in [15], 75 µM with B16 [16] and greater than 10 µM in the assay on P388. Moreover, the lowest concentration to inhibit growth against Bacillus cereus (MIC) was 50 µg/mL (≈ 126 µM).
